Experimental data taken from ChEMBL document CHEMBL5705905, “Pharmacological targeting of kinases MST1 and MST2 augments tissue repair and regeneration” (Sci Transl Med, 2016).
Calls of active or inactive are those of the source. The rule behind the calls is not given here.

Assays:
[1] = target: Serine/threonine-protein kinase LATS2 (Homo sapiens) (UniProt Q9NRM7); assay: Inhibition of LATS2 (unknown origin) assessed as remaining activity at 1 uM by Kinome scan method relative to control
[2] = target: Dual specificity mitogen-activated protein kinase kinase 5 (Homo sapiens) (UniProt Q13163); assay: Inhibition of MEK5 (unknown origin) assessed as remaining activity at 1 uM by Kinome scan method relative to control
HepG2 [3] = assay: Induction of apoptosis in human HepG2 cells assessed as necrosis cells at 3 uM by annexinV staining (Rvb =0.04 %); format: functional
[4] = target: Mitogen-activated protein kinase kinase kinase 9 (Homo sapiens) (UniProt P80192); assay: Inhibition of MLK1 (unknown origin) assessed as remaining activity at 1 uM by Kinome scan method relative to control
[5] = target: Phosphatidylinositol 4,5-bisphosphate 3-kinase catalytic subunit gamma isoform (Homo sapiens, UniProt P48736); assay: Binding affinity to PIK3CG (unknown origin) assessed as dissociation constant
Chain of Phosphatidylinositol 4,5-bisphosphate 3-kinase catalytic subunit gamma isoform (P48736 whole entry, canonical isoform): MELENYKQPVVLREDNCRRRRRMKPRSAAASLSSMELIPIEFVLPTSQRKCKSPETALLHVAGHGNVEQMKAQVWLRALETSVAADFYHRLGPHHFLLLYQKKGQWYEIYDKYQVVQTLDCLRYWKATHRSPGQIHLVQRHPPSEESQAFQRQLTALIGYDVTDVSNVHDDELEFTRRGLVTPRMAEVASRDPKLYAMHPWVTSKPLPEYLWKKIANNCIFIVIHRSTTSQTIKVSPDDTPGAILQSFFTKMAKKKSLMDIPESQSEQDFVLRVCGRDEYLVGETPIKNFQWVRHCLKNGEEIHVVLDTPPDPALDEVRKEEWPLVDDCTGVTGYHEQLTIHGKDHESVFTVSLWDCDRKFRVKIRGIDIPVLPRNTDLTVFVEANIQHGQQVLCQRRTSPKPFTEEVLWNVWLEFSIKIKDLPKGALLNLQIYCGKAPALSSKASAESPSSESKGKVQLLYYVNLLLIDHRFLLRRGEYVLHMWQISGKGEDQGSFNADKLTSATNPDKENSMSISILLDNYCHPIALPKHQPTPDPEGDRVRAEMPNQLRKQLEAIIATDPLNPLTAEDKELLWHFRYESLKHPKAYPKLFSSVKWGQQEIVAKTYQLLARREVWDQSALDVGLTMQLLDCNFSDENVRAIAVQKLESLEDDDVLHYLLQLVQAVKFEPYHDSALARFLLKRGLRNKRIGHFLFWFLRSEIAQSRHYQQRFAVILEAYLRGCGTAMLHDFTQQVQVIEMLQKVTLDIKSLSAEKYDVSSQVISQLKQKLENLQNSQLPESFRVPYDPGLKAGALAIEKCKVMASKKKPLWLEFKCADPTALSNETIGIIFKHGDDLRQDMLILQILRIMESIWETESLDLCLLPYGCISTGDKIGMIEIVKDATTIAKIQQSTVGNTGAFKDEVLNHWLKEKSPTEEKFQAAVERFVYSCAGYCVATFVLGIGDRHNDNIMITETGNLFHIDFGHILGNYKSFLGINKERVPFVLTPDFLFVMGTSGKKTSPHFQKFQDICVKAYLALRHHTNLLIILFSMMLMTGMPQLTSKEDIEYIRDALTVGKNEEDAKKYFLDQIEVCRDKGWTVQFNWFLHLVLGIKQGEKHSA

[6] = target: Serine/threonine-protein kinase ULK1 (Homo sapiens) (UniProt O75385); assay: Inhibition of ULK1 (unknown origin) assessed as remaining activity at 1 uM by Kinome scan method relative to control
Chain of Serine/threonine-protein kinase ULK1 (Homo sapiens) (O75385 whole entry): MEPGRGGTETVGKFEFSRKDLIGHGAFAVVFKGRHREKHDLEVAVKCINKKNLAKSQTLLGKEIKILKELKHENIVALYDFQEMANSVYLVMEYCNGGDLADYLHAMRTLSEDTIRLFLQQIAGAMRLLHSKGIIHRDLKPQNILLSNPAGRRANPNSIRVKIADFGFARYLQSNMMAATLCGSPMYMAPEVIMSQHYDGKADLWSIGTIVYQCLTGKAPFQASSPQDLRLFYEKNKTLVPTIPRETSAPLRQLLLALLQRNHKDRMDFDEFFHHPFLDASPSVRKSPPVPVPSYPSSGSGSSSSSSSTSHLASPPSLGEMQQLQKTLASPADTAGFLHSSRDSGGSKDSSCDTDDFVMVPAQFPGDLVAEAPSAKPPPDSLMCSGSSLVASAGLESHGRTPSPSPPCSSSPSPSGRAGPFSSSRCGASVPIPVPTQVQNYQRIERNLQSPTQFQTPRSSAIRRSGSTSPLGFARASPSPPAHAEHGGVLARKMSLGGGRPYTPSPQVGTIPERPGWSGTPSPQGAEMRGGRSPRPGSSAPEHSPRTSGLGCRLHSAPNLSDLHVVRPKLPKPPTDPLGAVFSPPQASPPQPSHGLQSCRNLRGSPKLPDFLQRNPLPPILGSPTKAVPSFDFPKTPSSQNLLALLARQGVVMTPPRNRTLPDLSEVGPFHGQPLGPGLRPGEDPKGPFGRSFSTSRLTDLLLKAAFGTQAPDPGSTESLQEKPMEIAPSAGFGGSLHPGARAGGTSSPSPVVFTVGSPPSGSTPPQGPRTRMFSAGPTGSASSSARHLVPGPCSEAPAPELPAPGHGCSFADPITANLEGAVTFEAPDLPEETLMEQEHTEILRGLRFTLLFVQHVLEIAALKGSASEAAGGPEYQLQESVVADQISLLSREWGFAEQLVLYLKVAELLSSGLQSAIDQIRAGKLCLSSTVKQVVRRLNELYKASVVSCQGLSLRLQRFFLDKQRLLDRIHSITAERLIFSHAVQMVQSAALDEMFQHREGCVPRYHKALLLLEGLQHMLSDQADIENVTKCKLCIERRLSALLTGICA

[7] = target: Membrane-associated tyrosine- and threonine-specific cdc2-inhibitory kinase (Homo sapiens) (UniProt Q99640); assay: Inhibition of PKMYT1 (unknown origin) assessed as remaining activity at 1 uM by Kinome scan method relative to control
[8] = target: Dual specificity mitogen-activated protein kinase kinase 3 (Homo sapiens) (UniProt P46734); assay: Inhibition of MEK3 (unknown origin) assessed as remaining activity at 1 uM by Kinome scan method relative to control
Chain of Dual specificity mitogen-activated protein kinase kinase 3 (Homo sapiens) (P46734 whole entry): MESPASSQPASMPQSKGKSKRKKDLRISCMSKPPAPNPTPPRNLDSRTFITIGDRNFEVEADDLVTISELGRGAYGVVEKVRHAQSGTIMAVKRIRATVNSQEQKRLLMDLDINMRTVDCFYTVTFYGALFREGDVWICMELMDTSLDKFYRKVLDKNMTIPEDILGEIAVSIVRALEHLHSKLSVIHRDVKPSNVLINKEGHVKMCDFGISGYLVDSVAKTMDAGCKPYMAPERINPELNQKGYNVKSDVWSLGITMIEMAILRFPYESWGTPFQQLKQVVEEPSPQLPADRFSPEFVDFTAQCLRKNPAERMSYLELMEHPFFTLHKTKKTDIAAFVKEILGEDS

[9] = target: Cytoplasmic tyrosine-protein kinase BMX (Homo sapiens) (UniProt P51813); assay: Inhibition of BMX (unknown origin) assessed as remaining activity at 1 uM by Kinome scan method relative to control
Method in brief: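 Active-site-dependent competition-binding (KINOMEscan) panel of 468 kinases, test compound at 1 μM (from a 10 mM DMSO stock). Read-out is ctrl% = (test signal − positive control signal)/(negative control signal − positive control signal) × 100. DMSO is the negative control (100%) and a control compound is the positive control (0%). Lower ctrl% means tighter binding.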

[10] = target: Mitogen-activated protein kinase kinase kinase 4 (Homo sapiens) (UniProt Q9Y6R4); assay: Inhibition of MAP3K4 (unknown origin) assessed as remaining activity at 1 uM by Kinome scan method relative to control
Mus musculus [11] = assay: Protection against APAP induced liver injury in mouse assessed as decrease in ALT level at 1 mg/kg, ip administered at 2.5 hrs in the presence of NAC; format: functional, organism-based; conditions: Serum
[12] = tested on: Receptor-type tyrosine-protein kinase FLT3 (Homo sapiens), P36888 [UNDEFINED MUTATION]; assay: Inhibition of FLT3 […]/F691L mutant (unknown origin) assessed as remaining activity at 1 uM by Kinome scan method relative to control
HepG2 [13] = assay: Inhibition of Flag-tagged MST1 D109A mutant (unknown origin) in human HepG2 cells assessed as MOB1 phosphorylation level at 0.3 to 10 uM by immunoblot analysis; format: cell-based; conditions: dose 0.3-10 µM
[14] = target: Tyrosine-protein kinase ABL1 (Homo sapiens, UniProt P00519, Q252H); assay: Binding affinity to phosphorylated ABL1 Q252H mutant (unknown origin) assessed as dissociation constant
[15] = target: Maternal embryonic leucine zipper kinase (Homo sapiens) (UniProt Q14680); assay: Inhibition of MELK (unknown origin) assessed as remaining activity at 1 uM by Kinome scan method relative to control
Mus musculus [16] = assay: Protection against APAP induced liver injury in mouse assessed as continual expansion of centrilobular necrotic lesions at 1 mg/kg, ip administered at 2.5 hrs by H&E staining; format: functional, organism-based
[17] = target: Serine/threonine-protein kinase MAK (Homo sapiens) (UniProt P20794); assay: Inhibition of MAK (unknown origin) assessed as remaining activity at 1 uM by Kinome scan method relative to control
Chain of Serine/threonine-protein kinase MAK (Homo sapiens) (P20794 whole entry): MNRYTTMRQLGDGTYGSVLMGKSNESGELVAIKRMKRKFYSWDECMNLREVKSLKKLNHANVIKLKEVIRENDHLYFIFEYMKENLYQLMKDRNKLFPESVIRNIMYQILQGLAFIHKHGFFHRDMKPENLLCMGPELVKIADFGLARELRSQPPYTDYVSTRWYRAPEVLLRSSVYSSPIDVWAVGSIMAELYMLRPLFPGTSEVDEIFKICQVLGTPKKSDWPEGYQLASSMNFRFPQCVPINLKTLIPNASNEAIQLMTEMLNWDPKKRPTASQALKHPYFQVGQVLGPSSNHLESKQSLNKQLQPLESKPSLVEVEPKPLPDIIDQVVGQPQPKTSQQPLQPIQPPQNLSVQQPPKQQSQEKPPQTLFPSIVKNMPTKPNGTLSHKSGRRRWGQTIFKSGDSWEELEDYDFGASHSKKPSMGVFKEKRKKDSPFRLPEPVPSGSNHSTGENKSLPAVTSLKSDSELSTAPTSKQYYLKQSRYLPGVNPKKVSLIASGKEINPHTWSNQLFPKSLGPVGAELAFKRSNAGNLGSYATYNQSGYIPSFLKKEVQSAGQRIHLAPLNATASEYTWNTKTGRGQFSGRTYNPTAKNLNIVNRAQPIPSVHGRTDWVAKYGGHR

[18] = tested on: Epidermal growth factor receptor (Homo sapiens), P00533 [L861Q]; assay: Inhibition of EGFR L861Q mutant (unknown origin) assessed as remaining activity at 1 uM by Kinome scan method relative to control
[19] = target: Calcium/calmodulin-dependent protein kinase type IV (Homo sapiens) (UniProt Q16566); assay: Inhibition of CAMK4 (unknown origin) assessed as remaining activity at 1 uM by Kinome scan method relative to control
Chain of Calcium/calmodulin-dependent protein kinase type IV (Homo sapiens) (Q16566 whole entry): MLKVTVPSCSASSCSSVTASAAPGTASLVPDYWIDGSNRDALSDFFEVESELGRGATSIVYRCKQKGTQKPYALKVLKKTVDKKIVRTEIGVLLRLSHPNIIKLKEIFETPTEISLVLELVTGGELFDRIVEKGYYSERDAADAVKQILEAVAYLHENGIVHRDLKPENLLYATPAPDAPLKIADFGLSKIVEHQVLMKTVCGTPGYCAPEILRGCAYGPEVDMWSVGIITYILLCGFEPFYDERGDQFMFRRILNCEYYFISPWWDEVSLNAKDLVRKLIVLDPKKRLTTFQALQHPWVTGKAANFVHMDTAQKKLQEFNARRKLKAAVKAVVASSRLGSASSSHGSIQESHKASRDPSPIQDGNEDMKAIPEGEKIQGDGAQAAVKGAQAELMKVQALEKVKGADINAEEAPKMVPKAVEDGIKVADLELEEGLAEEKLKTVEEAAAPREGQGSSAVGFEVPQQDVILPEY
Method in brief: (§1)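 Active-site-dependent competition-binding profiling (KINOMEscan) at 1 μM against a 468-kinase panel; compound supplied from a 10 mM DMSO stock. Read-out is ctrl% = (test signal − positive control signal)/(negative control signal − positive control signal) × 100. DMSO is the negative control (100%) and a control compound the positive control (0%). Lower ctrl% means tighter binding.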

[20] = target: Casein kinase II subunit alpha' (Homo sapiens) (UniProt P19784); assay: Inhibition of CSNK2A2 (unknown origin) assessed as remaining activity at 1 uM by Kinome scan method relative to control; method in brief: as §1
Chain of Casein kinase II subunit alpha' (Homo sapiens) (P19784 whole entry, looked up): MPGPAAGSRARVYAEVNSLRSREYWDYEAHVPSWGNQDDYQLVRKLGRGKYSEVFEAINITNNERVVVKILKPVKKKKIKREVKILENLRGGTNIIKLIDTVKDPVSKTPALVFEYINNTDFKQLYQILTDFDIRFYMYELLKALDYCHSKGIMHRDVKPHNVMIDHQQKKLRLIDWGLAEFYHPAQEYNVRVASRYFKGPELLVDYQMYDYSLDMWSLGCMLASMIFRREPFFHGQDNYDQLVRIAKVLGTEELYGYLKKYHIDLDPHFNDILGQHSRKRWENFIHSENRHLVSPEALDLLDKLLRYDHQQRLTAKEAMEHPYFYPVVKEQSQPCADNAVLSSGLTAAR

Mus musculus [21] = assay: Protection against APAP induced liver injury in mouse assessed as decrease in ALT level at 1 mg/kg, ip administered at 1.5 hrs in the presence of NAC; format: functional, organism-based; conditions: Serum
[22] = tested on: Phosphatidylinositol 4,5-bisphosphate 3-kinase catalytic subunit alpha isoform (Homo sapiens), P42336 [E545A]; assay: Inhibition of PIK3CA E545A mutant (unknown origin) assessed as remaining activity at 1 uM by Kinome scan method relative to control
[23] = Acute toxicity in wild-type mouse assessed as ratio of liver weight to body weight at 1 mg/kg,ip administrated daily for 2 months and after 2 weeks drug withdrawal; format: organism-based; conditions: in vivo, 1460 h
Method in brief: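 Liver/body weight ratio in wild-type mice after 1 mg/kg i.p. daily for 2 months, or after a further 2 weeks off drug. n = 6; means ± SD, Student's t test. Vehicle was 0.1% citric acid aqueous solution with 20% Kolliphor HS 15.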

[24] = target: Calcium/calmodulin-dependent protein kinase kinase 1 (Homo sapiens) (UniProt Q8N5S9); assay: Inhibition of CAMKK1 (unknown origin) assessed as remaining activity at 1 uM by Kinome scan method relative to control; method in brief: as §1

Chain of Serine/threonine-protein kinase LATS2 (Homo sapiens) (Q9NRM7 whole entry): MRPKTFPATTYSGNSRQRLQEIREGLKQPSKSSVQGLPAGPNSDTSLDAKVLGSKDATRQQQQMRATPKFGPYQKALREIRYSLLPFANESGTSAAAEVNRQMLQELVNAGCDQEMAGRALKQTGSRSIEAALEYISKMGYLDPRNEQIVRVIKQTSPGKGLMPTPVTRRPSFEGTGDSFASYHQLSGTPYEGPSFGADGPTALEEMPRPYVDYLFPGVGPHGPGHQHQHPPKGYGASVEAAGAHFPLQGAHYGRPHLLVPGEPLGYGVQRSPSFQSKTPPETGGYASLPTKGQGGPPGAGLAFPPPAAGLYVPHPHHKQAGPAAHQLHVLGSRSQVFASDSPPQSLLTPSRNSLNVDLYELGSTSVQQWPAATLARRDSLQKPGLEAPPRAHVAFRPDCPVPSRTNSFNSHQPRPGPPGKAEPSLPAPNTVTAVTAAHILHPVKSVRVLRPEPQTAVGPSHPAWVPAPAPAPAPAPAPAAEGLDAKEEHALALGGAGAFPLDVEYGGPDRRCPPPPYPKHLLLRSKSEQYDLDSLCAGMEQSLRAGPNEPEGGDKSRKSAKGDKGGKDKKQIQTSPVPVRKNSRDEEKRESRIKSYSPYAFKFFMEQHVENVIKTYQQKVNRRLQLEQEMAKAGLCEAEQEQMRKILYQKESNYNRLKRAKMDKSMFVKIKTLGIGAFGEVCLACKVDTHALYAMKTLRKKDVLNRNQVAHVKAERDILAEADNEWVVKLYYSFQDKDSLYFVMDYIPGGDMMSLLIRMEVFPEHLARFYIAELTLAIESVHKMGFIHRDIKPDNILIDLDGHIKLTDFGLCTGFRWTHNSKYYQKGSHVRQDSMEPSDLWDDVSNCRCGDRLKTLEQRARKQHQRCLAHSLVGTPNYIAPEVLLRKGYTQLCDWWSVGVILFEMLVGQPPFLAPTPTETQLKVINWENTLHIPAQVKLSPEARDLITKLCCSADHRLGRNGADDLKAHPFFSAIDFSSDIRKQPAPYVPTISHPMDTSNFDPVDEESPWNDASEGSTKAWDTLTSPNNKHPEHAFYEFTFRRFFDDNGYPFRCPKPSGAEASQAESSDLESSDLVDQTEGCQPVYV

Work on `CN1C(=O)c2sccc2N(C)c2nc(Nc3ccc(S(N)(=O)=O)cc3)ncc21` yielded an Activity [1] of 100%, an Activity [2] of 79% and an Activity (HepG2 [3]) of 0.05%. The Activity [4] was 100%, the Kd [5] was 4.8 nM and the Activity [6] was 21%. For the same molecule, the Activity [7] was 100%, the Activity [8] was 66% and the Activity [9] was 90%. For the same molecule, the Activity [10] was 91%, the Activity (Mus musculus [11]) was “Active” and the Activity [12] was 26%. For the same molecule, the inhibition (HepG2 [13]) was “Active”, the Kd [14] was 24 nM and the Activity [15] was 100%. For the same molecule, the Activity (Mus musculus [16]) was “Active”, the Activity [17] was 100% and the Activity [18] was 64%. For the same molecule, the Activity [19] was 100%, the Activity [20] was 97% and the Activity (Mus musculus [21]) was “Active”. The Activity [22] was 81%, the Activity [23] was “Toxic” and the Activity [24] was 80%.
